# The list is not random: actives were taken first. Their share in the collection is about 12%.
# ABCB1 block – human ABCB1 inhibition, ABCG2 as counter-screen; P08183; CCRF-Adr cells, JC-1 efflux, flow cytometry; inhibition, % at 6.6 µM; actives 0.067% (n = 190,000); in the data active means inhibition above about 40%;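 further: higher value means more JC-1 retained so stronger ABCB1 efflux block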
# WT yeast gro inh – growth inhibition of WT yeast, mitochondrial fusion screen; mitochondrial fusion phenotypic screen, WT strain; inhibition, % at 10 µM; actives 2.1% (n = 190,000); in the data active means inhibition above about 58%; tested in S. cerevisiae
# Lmaj promast – reduces viability of Leishmania major promastigotes; resazurin fluorescence viability; inhibition, % at 10 µM; actives 9% (n = 200,000); AID 1063; in the data active means inhibition above about 50%;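 further: promastigotes grown with compound for 44 hours at 28 °C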
# RAM network inh – inhibitors of the yeast RAM network; S. cerevisiae dse1pr::URA3 reporter, 5-FOA growth OD615, 2 d; analog-sensitive cbk1-as2 kinase mutant strain; inhibition, % at 50 µM; actives 1.8% (n = 190,000);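 active means inhibition above a set limit, 3 SD over mean compound inhibition, cut at about 8.4% in these data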;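 further: inhibition rescues growth on 5-FOA so higher OD means more RAM inhibition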
# ABCG2 block – blocks JC-1 efflux by human ABCG2 transporter | Q9UNQ0 | IgMXP3 cells, flow cytometry | actives 0.1% (n = 190,000) | inhibition, % at 6.6 µM;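 active means inhibition above 80%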
# Target sequence (Q9UNQ0 whole entry, looked up): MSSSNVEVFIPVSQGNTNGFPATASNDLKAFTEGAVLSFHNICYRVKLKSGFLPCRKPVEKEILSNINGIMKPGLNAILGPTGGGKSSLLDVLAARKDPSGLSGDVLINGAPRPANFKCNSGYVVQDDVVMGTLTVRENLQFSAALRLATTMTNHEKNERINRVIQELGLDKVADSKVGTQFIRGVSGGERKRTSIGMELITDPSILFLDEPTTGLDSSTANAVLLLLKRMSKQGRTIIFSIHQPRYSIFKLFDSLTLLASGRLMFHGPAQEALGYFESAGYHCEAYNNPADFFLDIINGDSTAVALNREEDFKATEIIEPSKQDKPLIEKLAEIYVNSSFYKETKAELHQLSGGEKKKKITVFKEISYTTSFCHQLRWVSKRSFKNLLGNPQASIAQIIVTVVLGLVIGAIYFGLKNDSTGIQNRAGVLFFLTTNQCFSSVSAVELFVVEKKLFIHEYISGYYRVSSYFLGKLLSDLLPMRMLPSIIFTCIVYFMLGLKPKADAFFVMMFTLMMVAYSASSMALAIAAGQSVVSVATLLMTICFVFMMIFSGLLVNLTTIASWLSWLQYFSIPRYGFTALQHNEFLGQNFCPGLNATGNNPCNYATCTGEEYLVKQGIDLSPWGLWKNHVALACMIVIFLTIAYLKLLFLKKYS
#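 Read-out basis: Efflux inhibition in percent versus controls | Test system: ABCG2 IgMXP3 and barcoded ABCB1 CCRF-Adr cell mix | Quantity: 3 million cells/mL in well | Schedule: 10 min at 25 °C | Control set: Nicardipine as high control, DMSO as low control | Reagent: JC-1 as fluorescent efflux pump substrate | Signal: Flow cytometry of retained JC-1 fluorescence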
# RAM efflux-def – restores 5-FOA growth of efflux-deficient yeast; AID 1305; S. cerevisiae efflux-deficient reporter strain, 5-FOA growth OD615, 2 days; max inhibition, %; shares compounds with RAM network inh; 1,200 tested, under 10 active; call rule not given here
# Hits are given with their value; n = inactive; x = not tested or not shown.
SMILES,ABCB1 block,WT yeast gro inh,Lmaj promast,RAM network inh,ABCG2 block,RAM efflux-def
CC(CCc1ccccc1)NC(=O)CNC(=S)N(Cc1cccs1)C1CCCC1 (stereo not drawn),n,n,51,12,n,n
CCOC(=O)c1oc2ccc(Br)cc2c1NC(=O)CN1CCN(C)CC1,n,n,n,n,n,x
CC(=O)C(N=Nc1ccccc1)(Sc1nnc(-c2ccccc2)n1-c1ccccc1)C(C)=O,n,79,n,12,n,n
Cc1cc(C)c(S(=O)(=O)NCc2ccc3c(c2)cc(C)n3C)c(C)c1,n,n,n,14,n,n
C=CCSc1nnc(CC(OC)OC)n1-c1ccccc1,n,n,n,n,n,x
Cc1nn(-c2ccccc2)c(Cl)c1/C=N/Nc1nc2ccccc2[nH]1,n,n,n,n,n,x
Cc1ccc(NC(=O)c2cc(S(=O)(=O)NCCC3=CCCCC3)ccc2F)cc1,n,n,n,16,n,n
CCCn1c(C)cc(C(=O)COC(=O)c2ccc[nH]c2=O)c1C,n,n,n,n,n,x
CCOC(=O)c1c(-c2ccc(OC)cc2)csc1NC(=O)CSc1ccccc1,n,n,n,14.9,n,n
CCCCCOc1ccc(NC(=O)c2cc(SC)ccc2Cl)cc1,n,n,n,13.1,n,n
CCOc1ccc(-n2c(C)nc(O)c2N=Nc2ccccc2)cc1,n,n,n,14,n,n
CSCCC(NS(=O)(=O)c1ccc2ccccc2c1)C(=O)OCC(=O)c1ccc(C(C)C)cc1 (stereo not drawn),n,n,87,15,n,n
CC(C)=CCC/C(C)=C/Cc1c(O)ccc(C(=O)/C=C/c2ccc(O)cc2)c1O,n,95,n,15,n,n
CCn1c(=O)c2c3c(sc2n2c(=S)[nH]nc12)CCC3,n,n,n,n,n,x
COc1cc(-c2nc(-c3cccc(C(F)(F)F)c3)no2)cc(OC)c1OC,n,n,n,12,n,n
Cn1/c(=N/N=C/c2ccccn2)sc2ccccc21,n,n,n,n,n,x
Cc1noc(C)c1COc1cccc(C(=O)Nc2ccc(OCc3ccccc3)cc2)c1,n,n,53,12,n,n
O=C1CC(N2CCSCC2)C(=O)N1c1cccc(Cl)c1 (stereo not drawn),n,n,n,n,n,x
O=C(CC(=O)NN=C1CCCCCC1)NCc1cccnc1,n,n,n,n,n,x
C=CCOC(=O)C1=C(C)NC(=S)NC1c1cccs1 (stereo not drawn),n,n,n,n,n,x
CCCNC(=O)c1ccccc1NC(=O)c1ccc(CSc2ccccc2)cc1,n,n,n,13,n,n
O=C(c1cnc(-c2ccc(Cl)cc2)s1)c1ccc(Cl)cc1Cl,n,73,n,15,n,n
O=C(CSc1nnc(-c2ccncc2)n1-c1ccccc1Cl)Nc1ccc(C(=O)O)cc1,n,n,n,12,n,n
O=S(=O)(Nc1ccc(-c2csc(-c3ccccc3)n2)cc1)c1ccccc1,n,90.6,n,13.1,n,n
O=C(Nc1ccc2oc(-c3cccc4ccccc34)nc2c1)c1ncn[nH]1,n,n,n,n,n,x
SMILES,ABCB1 block,WT yeast gro inh,Lmaj promast,RAM network inh,ABCG2 block,RAM efflux-def
Cc1cc(C)c(O)c(N)c1,n,n,n,n,n,x
CCOC(=O)Cc1csc(NC(=O)NC2(C(F)(F)F)Oc3ccccc3O2)n1,n,n,90,14,n,n
C=CCn1c(SCC(=O)/C(C#N)=C(\C)N)nc2sc(CC)cc2c1=O,n,n,n,13,n,n
NC(=O)C1CC(=O)N(c2ccc(OCc3ccccc3Cl)cc2)C1 (stereo not drawn),n,n,n,n,n,x
CCN1CCN(C(c2ccccc2)c2nnnn2Cc2ccc3c(c2)OCO3)CC1 (stereo not drawn),n,n,n,n,n,x
CCOC(=O)N1CCC(=NNC(=O)c2ccc(O)cc2)CC1,n,n,n,n,n,x
CN1CCN(CCCNC(=O)CCCOc2cc(=O)n(C)c3ccccc23)CC1,n,n,n,n,n,x
CS(=O)(=O)N(CC(=O)NCc1ccccc1)Cc1ccc(Cl)cc1,n,n,n,n,n,x
CCN(CC)S(=O)(=O)c1ccc(N2CCN(c3cccc(OC)c3)CC2)c([N+](=O)[O-])c1,n,n,100,13,n,n
CC(=O)c1sc(NC(=O)COc2ccc(C)c(C)c2)nc1C,n,n,n,n,n,x
COc1cc(/C=N/OCC(=O)NC23CC4CC(CC(C4)C2)C3)ccc1OCc1ccccc1,n,n,n,12,n,n
COc1ccc(NC(=O)C23CC4CC(C2)CC(c2ccccc2)(C4)C3)c(OC)c1,n,n,n,13,n,n
C=CCn1c(C)cc(C(=O)CSc2nnc(NCc3ccccc3)s2)c1C,n,n,n,14,n,n
COc1cc(O)oc1C=Nc1ccc(C(=O)O)cc1,n,n,n,n,n,x
CCOCCCNC(=S)N1CCCN(c2nc3c(C)c(C)ccc3cc2C#N)CC1,n,74,n,22,n,n
Cc1noc(C)c1COc1cccc(C(=O)Nc2ccccc2N2CCOCC2)c1,n,n,n,n,n,x
CCOC(=O)c1ccc(NC(=O)Nc2ccc3c4c(cccc24)C(=O)N3CC)cc1,n,n,n,18,n,n
CCCCc1cc(=O)oc2cc(O)cc(O)c12,n,n,n,n,n,x
CC(C)NCC(O)COCCOc1ccc(Br)cc1 (stereo not drawn),n,n,n,n,n,x
COc1cccc(C(=O)Oc2ccccc2/C=C\C(=O)c2cc3ccccc3o2)c1,n,n,99.8,16.4,n,n
COC(=O)Cc1ccc(NC(=S)Nc2ccc(N3CCOCC3)cc2)cc1,n,n,n,n,n,x
COc1cccc(-n2c(SCC(N)=O)nnc2-c2c[nH]c3ccccc23)c1,n,n,n,n,n,x
CCCN(N=Nc1cccc([N+](=O)[O-])c1)c1cccc([N+](=O)[O-])c1,n,n,n,12,n,n
O=C(CSc1nccc(=O)[nH]1)NN(c1ccccc1)c1ccccc1,n,n,n,n,n,x
COc1cccc(CSc2nc3sc(C)c(C)c3c(=O)n2Cc2ccco2)c1,n,n,n,16,n,n
COc1ccc(OC2C(=O)N(Cc3ccc4c(c3)OCO4)C2c2cccs2)cc1 (stereo not drawn),n,n,n,13.2,n,n
CCCCc1ccc(-c2csc(/C(C#N)=C/c3ccc(C)o3)n2)cc1,n,n,n,13,n,n
Cc1ccc(SCCNC(=O)c2ccc(C)c(S(=O)(=O)Nc3cccc(C)c3)c2)cc1,n,n,78,16,n,n
COc1ccc(Cl)cc1NC(=S)NCCN1CCOCC1,n,n,n,n,n,x
Cc1[nH]c2ccccc2c1/C=C/c1nc2ccccc2c(=O)n1-c1ccc([N+](=O)[O-])cc1,n,n,n,11,n,n
